{"source": "paper PMC3275116", "about": "(Clinics, 2012)", "key": {"[1]": {"assay": "Determination of log P values", "assay_type": "physicochemical", "conditions": "n-octanol/water 3 mL:3 mL, 100 µL radiotracer, gamma counter, triplicate samples", "summary_of_the_method": "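Radiotracer (100 µL; 99mTc labeling by stannous-tartrate exchange at 100°C, 20 min) was added to equal volumes (3 mL each) of n-octanol and water, stirred vigorously and centrifuged. Triplicate samples from each phase were gamma-counted to give the partition ratio and log P.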"}, "[2]": {"system": "PC-3 human prostate carcinoma cells", "assay": "In vitro cell binding assay with increasing cold conjugate", "assay_type": "cell-based", "conditions": "120 min", "summary_of_the_method": "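PC3 androgen-independent cells were grown in RPMI 1640 with 10% (v/v) fetal calf serum at 37°C, 5% CO2, harvested near confluency by trypsinization, and seeded at 10^6 cells/well 24 h before assay. Wells received 90 pM 99mTc-labeled peptide with increasing cold conjugate (1 nM to 18 nM) and were incubated 120 min. Cell-associated radioactivity was gamma-counted.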"}, "[3]": {"assay": "Biodistribution in healthy Swiss mice", "assay_type": "in vivo", "conditions": "i.v. 0.1 mL/18.5 MBq, mean ± SD n = 6", "summary_of_the_method": "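Male Swiss albino mice (20 - 25 g) received 99mTc-labeled conjugate by tail vein (0.1 mL/18.5 MBq). Six mice per time point were killed by cervical dislocation at 5, 30, 90 and 240 min. Organs were excised, weighed and counted on a NaI(Tl) gamma counter; stomach and intestine were counted after removing luminal contents. %ID/g was calculated using injected-dose activity as standard; mean ± SD.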"}, "PC-3 tumors [4]": {"system": "PC-3 tumors", "assay": "Biodistribution in Nude mice bearing PC-3 tumors", "assay_type": "in vivo", "conditions": "for Blood uptake / Bone uptake / Heart uptake / Lung uptake / Muscle uptake / Spleen uptake / Stomach uptake / Tumor uptake: mean ± SD n = 6", "summary_of_the_method": "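Athymic male nude mice (16 - 20 g) received 5.0×10^6 PC3 cells subcutaneously in the upper back; tumors grew 2–3 weeks to about 1 cm diameter. 99mTc-labeled conjugate was given by tail vein and biodistribution evaluated at 30 and 90 min post-injection; blocking groups were coinjected with excess cold conjugate. Organs were excised, weighed and gamma-counted; %ID/g was computed against injected-dose activity; mean ± SD, n = 6.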"}, "PC-3 tumors [5]": {"system": "PC-3 tumors", "assay_type": "in vivo", "conditions": "PC-3 tumor-bearing mice"}, "[6]": {"conditions": "cited from earlier work"}, "DU-145 prostate cells": {"system": "DU-145 prostate cells", "conditions": "cited from earlier work"}, "PC-3 cells": {"system": "PC-3 cells", "conditions": "cited from earlier work"}}, "note": "Read-outs that look alike come from different tables or passages of the source."}
{"substance": "FRPNRAQDYNTNK-SAMA-G-G-G-Ahx-NH2 [99mTc-SAMA-G3-Ahx-DUP-1]", "values": [{"measurement": "partition ratio", "setting": "[1]", "value": 0.00389}, {"measurement": "Radioactivity associated with PC3 tumor cells (binding)", "setting": "[2]; 90 pM 99mTc-labeled peptide, no cold peptide, 37°C", "value": "~1.97", "unit": "%"}, {"measurement": "decrease of binding with cold peptide", "setting": "[2]; cold conjugate increased 0 to 18 nM, 90 pM tracer", "value": 63, "unit": "%"}, {"measurement": "Blood uptake", "setting": "[3]; 5 min", "value": "1.21±0.02", "unit": "%ID/g"}, {"measurement": "Bone uptake", "setting": "[3]; 5 min", "value": "0.84±0.17", "unit": "%ID/g"}, {"measurement": "Heart uptake", "setting": "[3]; 5 min", "value": "0.82±0.14", "unit": "%ID/g"}, {"measurement": "Kidney uptake", "setting": "[3]; 5 min", "value": "22.62±2.03", "unit": "%ID/g"}, {"measurement": "Liver uptake", "setting": "[3]; 5 min", "value": "12.31±2.19", "unit": "%ID/g"}, {"measurement": "Lung uptake", "setting": "[3]; 5 min", "value": "1.48±0.23", "unit": "%ID/g"}, {"measurement": "Muscle uptake", "setting": "[3]; 5 min", "value": "0.77±0.06", "unit": "%ID/g"}, {"measurement": "Pancreas uptake", "setting": "[3]; 5 min", "value": "1.44±0.33", "unit": "%ID/g"}, {"measurement": "Spleen uptake", "setting": "[3]; 5 min", "value": "1.37±0.18", "unit": "%ID/g"}, {"measurement": "Blood uptake", "setting": "[3]; 30 min", "value": "0.43±0.06", "unit": "%ID/g"}, {"measurement": "Bone uptake", "setting": "[3]; 30 min", "value": "0.20±0.01", "unit": "%ID/g"}, {"measurement": "Heart uptake", "setting": "[3]; 30 min", "value": "0.24±0.07", "unit": "%ID/g"}, {"measurement": "Kidney uptake", "setting": "[3]; 30 min", "value": "21.06±0.41", "unit": "%ID/g"}, {"measurement": "Liver uptake", "setting": "[3]; 30 min", "value": "8.58±1.75", "unit": "%ID/g"}, {"measurement": "Lung uptake", "setting": "[3]; 30 min", "value": "0.73±0.16", "unit": "%ID/g"}, {"measurement": "Muscle uptake", "setting": "[3]; 30 min", "value": "0.14±0.04", "unit": "%ID/g"}, {"measurement": "Pancreas uptake", "setting": "[3]; 30 min", "value": "0.18±0.11", "unit": "%ID/g"}, {"measurement": "Spleen uptake", "setting": "[3]; 30 min", "value": "0.28±0.07", "unit": "%ID/g"}, {"measurement": "Blood uptake", "setting": "[3]; 90 min", "value": "0.08±0.01", "unit": "%ID/g"}, {"measurement": "Bone uptake", "setting": "[3]; 90 min", "value": "0.05±0.02", "unit": "%ID/g"}, {"measurement": "Heart uptake", "setting": "[3]; 90 min", "value": "0.04±0.01", "unit": "%ID/g"}, {"measurement": "Kidney uptake", "setting": "[3]; 90 min", "value": "7.28±2.07", "unit": "%ID/g"}, {"measurement": "Liver uptake", "setting": "[3]; 90 min", "value": "1.57±0.57", "unit": "%ID/g"}, {"measurement": "Lung uptake", "setting": "[3]; 90 min", "value": "0.15±0.037", "unit": "%ID/g"}, {"measurement": "Muscle uptake", "setting": "[3]; 90 min", "value": "0.51±0.01", "unit": "%ID/g"}, {"measurement": "Pancreas uptake", "setting": "[3]; 90 min", "value": "0.05±0.01", "unit": "%ID/g"}, {"measurement": "Spleen uptake", "setting": "[3]; 90 min", "value": "0.09±0.03", "unit": "%ID/g"}, {"measurement": "Blood uptake", "setting": "[3]; 240 min", "value": "0.05±0.01", "unit": "%ID/g"}, {"measurement": "Bone uptake", "setting": "[3]; 240 min", "value": "0.05±0.01", "unit": "%ID/g"}, {"measurement": "Heart uptake", "setting": "[3]; 240 min", "value": "0.03±0.02", "unit": "%ID/g"}, {"measurement": "Kidney uptake", "setting": "[3]; 240 min", "value": "3.22±0.43", "unit": "%ID/g"}, {"measurement": "Liver uptake", "setting": "[3]; 240 min", "value": "1.53±0.64", "unit": "%ID/g"}, {"measurement": "Lung uptake", "setting": "[3]; 240 min", "value": "0.13±0.07", "unit": "%ID/g"}, {"measurement": "Muscle uptake", "setting": "[3]; 240 min", "value": "0.17±0.07", "unit": "%ID/g"}, {"measurement": "Pancreas uptake", "setting": "[3]; 240 min", "value": "0.04±0.01", "unit": "%ID/g"}, {"measurement": "Spleen uptake", "setting": "[3]; 240 min", "value": "0.07±0.02", "unit": "%ID/g"}, {"measurement": "Uptake ratio Tumor/blood", "setting": "PC-3 tumors [4]; 30 min post-injection", "value": 1.23}, {"measurement": "Uptake ratio Tumor/muscle", "setting": "PC-3 tumors [4]; 30 min post-injection", "value": 3.15}, {"measurement": "Blood uptake", "setting": "PC-3 tumors [4]; 30 min post-injection", "value": "0.69±0.14", "unit": "%ID/g"}, {"measurement": "Bone uptake", "setting": "PC-3 tumors [4]; 30 min post-injection", "value": "0.31±0.08", "unit": "%ID/g"}, {"measurement": "Heart uptake", "setting": "PC-3 tumors [4]; 30 min post-injection", "value": "0.41±0.02", "unit": "%ID/g"}, {"measurement": "Lung uptake", "setting": "PC-3 tumors [4]; 30 min post-injection", "value": "1.24±0.43", "unit": "%ID/g"}, {"measurement": "Muscle uptake", "setting": "PC-3 tumors [4]; 30 min post-injection", "value": "0.27±0.27", "unit": "%ID/g"}, {"measurement": "Spleen uptake", "setting": "PC-3 tumors [4]; 30 min post-injection", "value": "0.56±0.13", "unit": "%ID/g"}, {"measurement": "Stomach uptake", "setting": "PC-3 tumors [4]; 30 min post-injection", "value": "1.05±0.07", "unit": "%ID/g"}, {"measurement": "Tumor uptake", "setting": "PC-3 tumors [4]; 30 min post-injection", "value": "0.85±0.19", "unit": "%ID/g"}, {"measurement": "Uptake ratio Tumor/blood", "setting": "PC-3 tumors [4]; 90 min post-injection", "value": 1.78}, {"measurement": "Uptake ratio Tumor/muscle", "setting": "PC-3 tumors [4]; 90 min post-injection", "value": 1.32}, {"measurement": "Blood uptake", "setting": "PC-3 tumors [4]; 90 min post-injection", "value": "0.23±0.06", "unit": "%ID/g"}, {"measurement": "Bone uptake", "setting": "PC-3 tumors [4]; 90 min post-injection", "value": "0.30±0.05", "unit": "%ID/g"}, {"measurement": "Heart uptake", "setting": "PC-3 tumors [4]; 90 min post-injection", "value": "0.10±0.10", "unit": "%ID/g"}, {"measurement": "Lung uptake", "setting": "PC-3 tumors [4]; 90 min post-injection", "value": "0.34±0.27", "unit": "%ID/g"}, {"measurement": "Muscle uptake", "setting": "PC-3 tumors [4]; 90 min post-injection", "value": "0.31±0.11", "unit": "%ID/g"}, {"measurement": "Spleen uptake", "setting": "PC-3 tumors [4]; 90 min post-injection", "value": "0.54±0.19", "unit": "%ID/g"}, {"measurement": "Stomach uptake", "setting": "PC-3 tumors [4]; 90 min post-injection", "value": "0.72±0.27", "unit": "%ID/g"}, {"measurement": "Tumor uptake", "setting": "PC-3 tumors [4]; 90 min post-injection", "value": "0.41±0.11", "unit": "%ID/g"}, {"measurement": "cold conjugate-blocked tumor uptake", "setting": "PC-3 tumors [5]; 30 min post-injection", "value": 82, "unit": "%"}, {"measurement": "cold conjugate-blocked tumor uptake", "setting": "PC-3 tumors [5]; 90 min post-injection", "value": 83, "unit": "%"}]}
{"substance": "FRPNRAQDYNTN [DUP-1]", "values": [{"measurement": "serum stability", "setting": "[6]", "value": "serum-instable"}, {"measurement": "binding to DU-145 prostate cells", "setting": "DU-145 prostate cells", "value": "high affinity"}, {"measurement": "binding to PC-3 cells", "setting": "PC-3 cells", "value": "high affinity"}]}
